The assay deals with Muscarinic acetylcholine receptor M2 (Rattus norvegicus) (UniProt P10980). Briefly: M2 receptor potentiation by M5-directed compounds, selectivity assay for M5 PAM discovery project, CHO cells, rat M2, calcium flux (AID 651929). Particulars: CHO-K1 rM2/Gqi5, ACh EC20 calcium flux (Fluo-4); series mostly up to 30 µM. A digest of the protocol:
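Test system: CHO-K1 cells expressing M2 receptor coupled to Gqi5 chimera; medium: pH 7.4 buffer containing probenecid; also added: EC20 acetylcholine; schedule: 1.5 min compound, 50 s agonist, 25 °C; technique: intracellular calcium response; read-out: % of maximal acetylcholine response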
(A change in cytosolic calcium serves as a functional read-out for many receptors and channels.)

Among the data in PubChem BioAssay AID651929 (Vanderbilt Specialized Chemistry Center, 2012) are outcome values, retold here.

Activity calls are given as the source filed them. The rule behind the calls is not given here.

Sequence of Muscarinic acetylcholine receptor M2 (Rattus norvegicus) (P10980 whole entry, looked up): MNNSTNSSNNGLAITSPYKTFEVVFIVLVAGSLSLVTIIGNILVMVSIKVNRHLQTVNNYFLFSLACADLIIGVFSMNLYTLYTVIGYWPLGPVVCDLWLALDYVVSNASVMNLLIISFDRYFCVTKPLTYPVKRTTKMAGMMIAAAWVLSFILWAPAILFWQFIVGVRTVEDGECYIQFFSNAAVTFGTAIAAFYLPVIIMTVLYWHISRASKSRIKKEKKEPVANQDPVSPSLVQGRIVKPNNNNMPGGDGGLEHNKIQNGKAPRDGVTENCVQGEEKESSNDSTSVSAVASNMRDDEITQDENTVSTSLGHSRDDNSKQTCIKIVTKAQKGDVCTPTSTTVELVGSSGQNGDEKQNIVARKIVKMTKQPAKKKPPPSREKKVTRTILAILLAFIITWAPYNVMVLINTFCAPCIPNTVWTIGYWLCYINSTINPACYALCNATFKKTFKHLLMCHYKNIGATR

In the case of `O=C1C(=O)N(CCOc2ccccc2)c2ccc(OC(F)(F)F)cc21`, the outcome was inactive.
